The text below walks through data of ChEMBL document CHEMBL1671683, “Activity of linezolid in an in vitro pharmacokinetic-pharmacodynamic model using different dosages and Staphylococcus aureus and Enterococcus faecalis strains with and without a hypermutator phenotype” (Antimicrob Agents Chemother, 2010).

The nature of data set [1]: Apparent volume of distribution in two-compartment pharmacokinetic/pharmacodynamic model at 400 mg, bid administered as 0.5 hrs infusion. Format: ADME, organism-based. The conditions noted are these: iv.
Data set [2] is described as follows: Tmax in two-compartment pharmacokinetic/pharmacodynamic model at 600 mg, bid administered as 0.5 hr infusion over 24 hrs. Format: ADME, organism-based. To be noted: iv.
In data set [3] the test system is Enterococcus faecalis. Nature of the data set: Bactericidal activity against 13 hrs peripheral compartment culture samples of Enterococcus faecalis Ef1497 in two-compartment pharmacokinetic/pharmacodynamic model assessed as effect on bacterial count at 800 mg, bid administered as 0.5 hr infusion. Type of data set: functional. The gist of the method: (§1)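 An 18-h culture concentrated 50-fold was injected into the peripheral compartment 3 h pre-sampling (~10^8 CFU/ml E. faecalis, 10^9 S. aureus). Counts came from dilution plating (detection limit 2–3 log10 CFU/ml), expressed as Δlog CFU/ml from treatment start. Run in duplicate.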

Data set [4] in a line: Apparent volume of distribution in two-compartment pharmacokinetic/pharmacodynamic model at 800 mg, bid administered as 0.5 hrs infusion. Format: ADME, organism-based. The conditions noted are these: iv.
Data set [5] in a line: Mean residence time in two-compartment pharmacokinetic/pharmacodynamic model at 800 mg, bid administered as 0.5 hrs infusion. Format: ADME, organism-based. The conditions noted are these: iv.
Data set [6] is described as follows: in vivo. The conditions noted are these: iv, 600 mg.
Data set [7] in a line: Cmax in two-compartment pharmacokinetic/pharmacodynamic model at 800 mg, bid administered as 0.5 hr infusion over 24 hrs. Format: ADME, organism-based. Further details: dose 800 mg. The conditions noted are these: iv.
The subject of data set [8] is Enterococcus faecalis. The data set is described as follows: Bactericidal activity against 1 hr peripheral compartment culture samples of Enterococcus faecalis Ef1497 MutM3 in two-compartment pharmacokinetic/pharmacodynamic model assessed as effect on bacterial count at 600 mg, bid administered as 0.5 hr infusion. Format: functional. The gist of the method:
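Two-compartment hollow-fibre model in cation-adjusted, protein-free MH broth, 37°C. Linezolid given as simulated 0.5-h infusion twice daily. Inoculum grown 18 h, concentrated 50-fold and placed in the peripheral compartment 3 h before t0. Peripheral samples at set times counted by dilution plating. First 10-fold dilution not plated, limiting detection to 2–3 log10 CFU/ml. Δlog CFU/ml taken from t0 count. Duplicates.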

For data set [9], the system named is Staphylococcus aureus. The data set is described as follows: Bactericidal activity against 48 hrs peripheral compartment culture samples of Staphylococcus aureus RN4220 MutS2 in two-compartment pharmacokinetic/pharmacodynamic model assessed as effect on bacterial count at 600 mg, bid administered as 0.5 hr infusion. Type of data set: functional. The gist of the method:
as §1

The nature of data set [10]: Residual concentration at the end of the administration interval in two-compartment pharmacokinetic/pharmacodynamic model at 600 mg, bid administered as 0.5 hrs infusion. Type of data set: ADME. The conditions noted are these: iv, read-out: Drug uptake.
Data set [11] in a line: Total clearance in two-compartment pharmacokinetic/pharmacodynamic model at 800 mg, bid administered as 0.5 hrs infusion. Type of data set: ADME, organism-based. To be noted: iv.
Data set [12] can be described thus: Apparent volume of distribution in two-compartment pharmacokinetic/pharmacodynamic model at 600 mg, bid administered as 0.5 hrs infusion. The conditions noted are these: iv.
Data set [13] can be described thus: Tmax in two-compartment pharmacokinetic/pharmacodynamic model at 200 mg, bid administered as 0.5 hr infusion over 24 hrs. Type of data set: ADME, organism-based. To be noted: iv. Put shortly:
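Two-compartment in vitro hollow-fibre model in cation-adjusted, protein-free Mueller-Hinton broth at 37°C. Human total-plasma linezolid profile simulated as 0.5-h infusion every 12 h for 48 h, computer-controlled syringe pump into central compartment. […] Peripheral samples assayed by validated HPLC-UV (quantification limit 0.39 μg/ml). Tmax read directly from concentration-time profiles. Run in duplicate.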

The test system of data set [14] is Enterococcus faecalis. The data set is described as follows: Bactericidal activity against 48 hrs peripheral compartment culture samples of Enterococcus faecalis Ef1497 in two-compartment pharmacokinetic/pharmacodynamic model assessed as effect on bacterial count at 600 mg, bid administered as 0.5 hr infusion. Format: functional. The gist of the method:
as §1

The nature of data set [15]: Mean residence time in two-compartment pharmacokinetic/pharmacodynamic model at 800 mg, bid administered as 0.5 hr infusion over 24 hrs. Type of data set: ADME, organism-based. To be noted: in vivo, iv.
Data set [16] can be described thus: AUC in two-compartment pharmacokinetic/pharmacodynamic model at 600 mg, bid administered as 0.5 hrs infusion. Format: ADME. To be noted: iv.

The Tmax is the time from dosing to the highest level. Usually MRT stands for a mean duration of stay, worked out from the concentration-time curve. For orientation: half-life means the time in which the quantity being followed falls by half. Higher therefore signals slow decline. In general, Cmax refers to the maximum level reached in the sampled fluid or tissue. What is called clearance is the volume of plasma or blood freed of the substance per unit of time. A high value points to efficient removal. What is called AUC is the area under the concentration-time curve, a measure of exposure. A lower AUC goes with low exposure. For `CC(=O)NC[C@H]1CN(c2ccc(N3CCOCC3)c(F)c2)C(=O)O1` [LINEZOLID], the values for the Vd in data set [1], in data set [4] and in data set [12] were 130 L, 124 L and 115 L, respectively. The Tmax in data set [2] and in data set [13] was 0.5 h throughout. Further, the log10CFU/ml in [3] is recorded as -0.16; in data set [8] it was -0.01; in data set [9], 0.74; in data set [14], 0.39. The figures for the MRT in data set [5] and in data set [15] were 6.55 h and 6.81 h, respectively. The compound also showed a half-life in data set [6] of 6.18 h. In data set [7], this compound displayed a Cmax of 19500 ng/mL. Besides, the concentration at 0.5 h in data set [10] turned out to be 1170 ng/mL. This compound showed a clearance in [11] of 287 mL/min. In data set [16], the area under the curve (AUC) at 0.5 h amounted to 43000 ng·h/mL.
